High-throughput results (PubChem)
In the library only some 1.7% were active in any assay of this set; here they are far more common.
ZTA DNA inh = ZTA (EBV) inhibition in EBNA-1 counter-screen. 320,000 compounds, 0.15% hits. P03206. ZTA-DNA binding, fluorescence polarization. AID 2234. inhibition, % at 11 µM; in the data active = inhibition above about 33%
Target sequence (P03206 whole entry, looked up): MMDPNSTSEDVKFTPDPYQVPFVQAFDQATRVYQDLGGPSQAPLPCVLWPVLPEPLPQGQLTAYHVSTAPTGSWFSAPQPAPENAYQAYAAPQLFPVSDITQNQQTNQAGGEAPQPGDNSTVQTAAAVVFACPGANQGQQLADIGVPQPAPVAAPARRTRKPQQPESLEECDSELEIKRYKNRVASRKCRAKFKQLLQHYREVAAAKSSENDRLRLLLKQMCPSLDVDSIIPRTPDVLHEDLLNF
EBNA-1 inh = blocks EBNA-1 binding to DNA; 300,000 compounds, 0.34% hits; inhibition, % at 14.8 µM; EBNA-1 DNA binding, fluorescence polarization; in the data active = inhibition above about 28%
PP5 inh = blocks human protein phosphatase 5 activity; AID 1987; 320,000 compounds, 0.18% hits; inhibition, % at 6.7 µM; purified PP5c, OMFP substrate fluorescence;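 active = inhibition above the campaign's mean inhibition across all tested compounds plus 3 SD, cut at about 9.5% in these data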;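 note: 0% = DMSO only and 100% = 100 µM cantharidin control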
HCV core dimer = blocks dimerization of HCV core protein. TR-FRET GST/Flag-core106 dimerization, 1536-well. inhibition, % at 5 µM. 300,000 compounds, 0.33% hits. AID 1899;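 active = inhibition above the mean of all tested compounds plus 3 SD, set per screening campaign, cut at about 45% in these data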
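System – GST-tagged and Flag-tagged HCV core protein residues 1-106 · Repeats – one well for each compound · Technique – TR-FRET 671 and 617 nm emission · Doses – one concentration, 5 µM, in 0.5% DMSO · Times – 4 h, 22.5 °C incubation · Also added – Eu donor and XL665 acceptor anti-tag antibodies · Measure – percent inhibition of core106 dimerization signal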
PP1 inh = blocks human PP1-alpha phosphatase, a PP5 counter-screen; 320,000 compounds, 0.9% hits; AID 2235; inhibition, % at 6.7 µM; P62136; purified PP1alpha, OMFP fluorescence;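 active = inhibition above the mean inhibition of all tested compounds plus 3 SD, computed separately for each screening campaign, cut at about 15% in these data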
Target sequence (P62136 whole entry, looked up): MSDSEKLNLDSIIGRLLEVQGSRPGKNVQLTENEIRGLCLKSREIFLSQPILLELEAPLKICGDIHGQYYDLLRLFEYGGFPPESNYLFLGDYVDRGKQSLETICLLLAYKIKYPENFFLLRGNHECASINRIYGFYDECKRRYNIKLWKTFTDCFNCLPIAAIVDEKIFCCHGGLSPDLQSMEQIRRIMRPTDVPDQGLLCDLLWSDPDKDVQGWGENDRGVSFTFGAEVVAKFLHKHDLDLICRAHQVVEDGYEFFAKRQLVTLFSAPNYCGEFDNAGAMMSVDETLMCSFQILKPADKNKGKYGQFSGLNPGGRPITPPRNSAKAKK
ZTA inh confirm = confirmation of Epstein-Barr virus ZTA DNA binding inhibitors | inhibition, % at 11.1 µM | shares compounds with ZTA DNA inh | 320 compounds, 30% hits | Zta-ZRE DNA binding, fluorescence polarization;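 active = mean inhibition across triplicate runs above the hit threshold derived for the original primary screen, cut at about 33% in these data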;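 note: 0% = Zta with DMSO and 100% = wells lacking Zta protein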
EBNA-1 counter = counter-screen for ZTA inhibitors: EBNA-1 DNA binding inhibition. shares compounds with ZTA DNA inh. fluorescence polarization. inhibition, % at 14.8 µM. 320 tested, under 10 active; call rule not given here
PP1 inh confirm = confirmation of human PP1 phosphatase inhibitors; shares compounds with PP1 inh; purified PP1alpha, OMFP substrate fluorescence; inhibition, % at 6.7 µM; 1,900 compounds, 52% hits; AID 2358;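 active = mean PP1 inhibition above a set limit taken from the earlier primary screen, cut at about 15% in these data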
PP5 counter = counter-screen for PP1 inhibitors: human PP5 phosphatase inhibition; shares compounds with PP1 inh; 1,900 compounds, 4% hits; AID 2360; inhibition, % at 6.7 µM; purified PP5c, OMFP fluorescence;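 active = mean PP5 inhibition over triplicate wells above about 9.5% taken from the earlier PP1 screen, limit read from the data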
Starred values were filed as active, the others as inactive; · = no result shown.

SMILES	ZTA DNA inh	EBNA-1 inh	PP5 inh	HCV core dimer	PP1 inh	PP1 inh confirm	PP5 counter	others
OCc1cnc[nH]1	11	3	-1	0	0	·	·
CCCCCn1c(=O)c(C(=O)Nc2ccccc2C)c(O)c2ccccc21	-10	-28	2	-4	-2	·	·
C=CC[N+]1(C)C2CCC1CC(O)C2 (stereo unspecified)	4	1	0	0	2	·	·
Cc1ccc(C[n+]2c(-c3ccc(C)cc3)cc(-c3ccc(C)cc3)cc2-c2ccc(C)cc2)cc1	-8	-6	2	-1	24*	-6	1
O=C1NC(=O)N(c2ccccc2)C(=O)/C1=C/C=C/c1ccco1	28	10	0	5	-2	·	·
c1cncc(C2Nc3cccc4cccc(c34)N2)c1	-10	7	1	2	23*	-5	-1
CN(C)C1C(=O)C(C(N)=O)=C(O)C2(O)C(=O)C3=C(O)c4c(O)cccc4C(C)(O)C3C(O)C12 (stereo unspecified)	-3	6	4	-9	33*	-4	-4
N=Cc1c(O)n(-c2ccc(C34CC5CC(CC(C5)C3)C4)cc2)c(=O)[nH]c1=O	21	29*	5	35	20*	22*	4
Cn1c(O)c(/C=N/N2CCCCC2)c(=O)[nH]c1=O	37*	2	-2	2	-3	·	·	ZTA inh confirm=1;EBNA-1 counter=4
CCN1C(=O)N(CC)C(=O)C2(Cc3ccccc3N3CCN(c4ccccc4)CC32)C1=O (stereo unspecified)	-12	-9	0	6	-1	·	·
Cc1ccc(/C=C2\C(=O)NC(=S)N(c3cccc(F)c3)C2=O)o1	18	11	0	18	2	·	·
COc1ccc(NC(=O)c2cn(CCC#N)nc2-c2cccc(Br)c2)cc1	-4	5	0	0	3	·	·
CCCNC(=O)N1[C@H]2CC[C@@H]1C(C(=O)OC)=C(c1ccc(C(C)=O)cc1)C2	9	·	-1	·	-6	·	·
CCCCCCn1c(=O)c(C(=O)Nc2ncccc2C)c(O)c2ccccc21	-1	0	5	17	26*	18*	-2
Cc1cccc(NC(=S)N2CC3CC(C2)c2cccc(=O)n2C3)c1C (stereo unspecified)	2	-16	3	-6	-7	·	·
Cc1ccc(-n2c(O)c(/C=N/N3CCCCC3c3cccnc3)c(=O)[nH]c2=S)cc1 (stereo unspecified)	4	0	-1	13	-2	·	·
Cc1ccc(-n2c(O)c(/C=N/N3CCCCCC3)c(=O)[nH]c2=O)cc1C	1	-6	-1	-2	-6	·	·
Clc1ccc(C(c2ccc(Cl)cc2)n2cc[n+](CC(OCc3ccc(Cl)cc3Cl)c3ccc(Cl)cc3Cl)c2)cc1 (stereo unspecified)	-19	15	5	-10	52*	35*	9
Cc1c(O)ccc(C(=O)CN2CC(C)OC(C)C2)c1O (stereo unspecified)	7	3	-1	-3	1	·	·
CC1Oc2cc3c(-c4c(O)cc(O)c5c(O)c6c(cc45)OC(C)C(C)C6=O)c(O)cc(O)c3c(O)c2C(=O)C1C (stereo unspecified)	-1	5	5	-10	57*	25*	2
c1ccc(Cn2ccnc2)cc1	-7	-4	0	-3	-3	·	·
CN1C(=O)N(C)C(=O)C2(Cc3cc(N)ccc3N3CCN(c4ccccc4F)CC32)C1=O (stereo unspecified)	23	16	2	24	23*	32*	1
O=C(O)CC1OCC=C2CN3CCC45C6=CC(=O)C(=O)C([N+](=O)[O-])=C6NC4C1C2CC35 (stereo unspecified)	41*	-19	21*	22	33*	53*	2	ZTA inh confirm=67*;EBNA-1 counter=-2
CN1C(=O)/C(=C/C=C/c2ccco2)C(=O)NC1=S	34*	1	1	18	6	·	·	ZTA inh confirm=69*;EBNA-1 counter=10
Clc1ccc(COC(Cn2ccnc2)c2ccc(Cl)cc2Cl)cc1 (stereo unspecified)	-15	-6	2	1	29*	20*	2
SMILES	ZTA DNA inh	EBNA-1 inh	PP5 inh	HCV core dimer	PP1 inh	PP1 inh confirm	PP5 counter	others
Cc1nc2c(=O)n(C)c(=O)nc-2n(C)n1	46*	-3	11*	55*	44*	·	·	ZTA inh confirm=71*;EBNA-1 counter=-7
CN(C)CCSCc1nnc2n1-c1ccc(Cl)cc1C(c1ccccc1Cl)=NC2	3	2	-2	2	-2	·	·
C/C(=N\N1CCCCCC1)c1c(O)n(-c2ccccc2C)c(=O)[nH]c1=O	-3	-4	0	2	-2	·	·
Cn1cnc(CCN)c1	-4	-3	-2	12	-1	·	·
C[C@@]12C(=O)OC(=O)[C@]1(C)C1CCC2O1	-5	-2	94*	6	95*	93*	93*
COc1cc(OC)c(OC)cc1CNCCc1ccc2c(c1)OCO2	6	-6	3	2	-2	·	·
O=C1NC(=O)N(Cc2ccccc2)C(=O)/C1=C\C=C\c1ccco1	5	3	1	15	5	·	·
CCCCn1c(=O)c(C(=O)Nc2ncccc2C)c(O)c2ccccc21	-3	7	2	15	28*	26*	-1
COc1ccc(OC)c(N2C(=O)/C(=C/c3ccco3)C(=O)NC2=S)c1	75*	103*	0	83*	68*	17*	-4
CCCC(=O)c1ccc(CP(=O)(OCC)OCC)o1	9	4	1	-8	-4	·	·
CCN(CC)P(=O)(Oc1ccccc1)Oc1ccccc1	4	-6	-1	3	-1	·	·
COC(=O)C1=C(c2ccc(OC)c(OC)c2)C[C@@H]2CC[C@H]1N2C(=O)N1CCC(O)CC1	4	·	1	·	2	·	·
O=C1NC(=O)N(Cc2ccco2)C(=O)/C1=C/C=C/c1ccco1	35*	12	0	21	5	·	·	ZTA inh confirm=31;EBNA-1 counter=7
CCN(CC)c1ccc(N=Cc2c(O)n(Cc3ccco3)c(=O)[nH]c2=O)cc1	37*	-7	-1	6	3	·	·	ZTA inh confirm=4;EBNA-1 counter=-10
CCN(CC)c1ccc(N=Cc2c(O)n(-c3cc(OC)ccc3OC)c(=O)[nH]c2=O)cc1	34*	-17	3	-4	-1	·	·	ZTA inh confirm=-6;EBNA-1 counter=-6
O=C1NC(=S)N(c2ccc(F)cc2)C(=O)/C1=C/c1ccco1	25	78*	0	77*	40*	68*	1
Clc1ccc(CSC(Cn2ccnc2)c2ccc(Cl)cc2Cl)cc1 (stereo unspecified)	-1	-5	5	16	26*	20*	3
